# Measured values as given in ChEMBL document CHEMBL4376859, “Prodrugs for nitroreductase-based cancer therapy-3: Antitumor activity of the novel dinitroaniline prodrugs/Ssap-NtrB enzyme suicide gene system: Synthesis, in vitro and in silico evaluation in prostate cancer” (Eur J Med Chem, 2020).
# The source made the active and inactive calls. The calls are words filed in the database; no cut-off is given here.
# What was measured:
# [1] = target: T1, Putative nitroreductase (Staphylococcus saprophyticus subsp. saprophyticus (strain ATCC 15305 / DSM20229 / NCIMB 8711 / NCTC 7292 / S-41), UniProt Q4A0P1); assay: Substrate activity at Staphylococcus saprophyticus nitroreductase expressed in Escherichia coli BL21 (DE3) assessed as retention time by HPLC analysis; assay type: ADME
# T1 sequence (Q4A0P1 whole entry): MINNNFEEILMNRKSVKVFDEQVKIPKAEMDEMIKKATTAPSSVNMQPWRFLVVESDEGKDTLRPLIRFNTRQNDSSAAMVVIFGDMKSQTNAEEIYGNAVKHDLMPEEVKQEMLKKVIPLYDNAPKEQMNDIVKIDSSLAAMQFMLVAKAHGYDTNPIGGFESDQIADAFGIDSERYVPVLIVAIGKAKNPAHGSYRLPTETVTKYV
# [2] = target: T1, Putative nitroreductase; assay: Substrate activity at Staphylococcus saprophyticus nitroreductase NtrB assessed as Kcat/Km using NADPH as cofactor in Tris-Cl buffer at pH 7.5 by HPLC analysis relative to CB1954/NfsB; assay type: ADME
# [3] = test system: PC-3; assay: Cytotoxicity against human PC3 cells […] Staphylococcus saprophyticus nitroreductase NtrB assessed as reduction in cell viability in presence of NADH as cofactor after 48 hrs by SRB assay; assay type: functional, cell-based; settings: PC-3, 48 h
# How it was run: (§1)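 Compounds were reduced outside the cells by purified His-tag (Ni column) Ssap-NtrB. The reaction mix held 600 µM NADH and compound (150, 39, 9 µM, or 180, 18, 1.8 nM) and was applied to PC-3 cells. Controls were compound alone in 25 mM Tris/HCl pH 7.5, and enzyme alone at 31 µg/mL. After 48 h, SRB absorbance was read at 492 nm and converted to % viability.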
# [4] = test system: Hep 3B2; assay: Cytotoxicity against human Hep3B cells assessed as cell viability at 9 to 150 uM after 24 hrs by MTT assay relative to control; assay type: functional
# How it was run: (§2)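 Hep3B hepatoma, PC-3 prostate cancer and HUVEC (healthy control) cells were exposed to nitro compounds at 150, 75, 38, 19 and 9 µM for 24 h and 48 h. Viability was read by MTT assay, and IC50 values were derived from the growth inhibition curves.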
# [5] = test system: Hep 3B2; assay: Cytotoxicity against human Hep3B cells assessed as cell viability at 9 to 150 uM after 48 hrs by MTT assay relative to control; assay type: functional; how it was run: as §2
# [6] = test system: PC-3; assay: Cytotoxicity against human PC3 cells assessed as cell viability at 9 to 150 uM after 24 hrs by MTT assay relative to control; assay type: functional; how it was run: as §2
# [7] = test system: PC-3; assay: Cytotoxicity against human PC3 cells assessed as cell viability at 9 to 150 uM after 48 hrs by MTT assay relative to control; assay type: functional; how it was run: as §2
# [8] = Cytotoxicity against human HUVEC cells assessed as cell viability at 9 to 150 uM after 24 hrs by MTT assay relative to control; assay type: cell-based; settings: read-out: Activity; how it was run: as §2
# [9] = Cytotoxicity against human HUVEC cells assessed as cell viability at 9 to 150 uM after 48 hrs by MTT assay relative to control; assay type: cell-based; settings: read-out: Activity; how it was run: as §2
# [10] = test system: PC-3; assay: Cytotoxicity against human PC3 cells assessed as reduction in cell viability after 48 hrs by SRB assay; assay type: functional, cell-based; how it was run: as §1
# [11] = test system: PC-3; assay: Cytotoxicity against human PC3 cells assessed as cell viability after 24 hrs by MTT assay; assay type: functional, cell-based; how it was run: as §2
# [12] = test system: HUVEC; assay: Cytotoxicity against human HUVEC cells assessed as cell viability after 24 hrs by MTT assay; assay type: cell-based; how it was run: as §2
# [13] = target: T1, Putative nitroreductase; assay: Substrate activity at Staphylococcus saprophyticus nitroreductase NtrB assessed as enzyme specific activity using NADH as cofactor in Tris-Cl buffer at pH 7.5 by HPLC analysis; assay type: ADME
# [14] = test system: Hep 3B2; assay: Cytotoxicity against human Hep3B cells assessed as cell viability after 24 hrs by MTT assay; assay type: functional, cell-based; how it was run: as §2
# [15] = test system: Hep 3B2; assay: Cytotoxicity against human Hep3B cells assessed as cell viability after 48 hrs by MTT assay; assay type: functional, cell-based; how it was run: as §2
# [16] = test system: PC-3; assay: Cytotoxicity against human PC3 cells assessed as cell viability after 48 hrs by MTT assay; assay type: functional, cell-based; how it was run: as §2
# [17] = test system: HUVEC; assay: Cytotoxicity against human HUVEC cells assessed as cell viability after 48 hrs by MTT assay; assay type: cell-based; settings: human, huvec; how it was run: as §2
# [18] = Substrate activity at Escherichia coli nitroreductase nfsA assessed as Kcat using NADPH as cofactor in Tris-Cl buffer at pH 7.5 by spectrophotometric method; assay type: ADME
# [19] = target: T2, Oxygen-insensitive NAD(P)H nitroreductase (Escherichia coli K-12, UniProt P38489); assay: Substrate activity at Escherichia coli nitroreductase nfsB assessed as Kcat using NADH as cofactor in Tris-Cl buffer at pH 7.5 by spectrophotometric method; assay type: ADME
# T2 sequence (P38489 whole entry): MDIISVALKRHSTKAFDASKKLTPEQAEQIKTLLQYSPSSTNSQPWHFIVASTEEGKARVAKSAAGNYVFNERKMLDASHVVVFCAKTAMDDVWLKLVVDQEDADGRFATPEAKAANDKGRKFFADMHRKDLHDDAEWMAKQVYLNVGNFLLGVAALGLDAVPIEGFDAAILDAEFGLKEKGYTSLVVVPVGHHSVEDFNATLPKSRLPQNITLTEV
# [20] = target: T1, Putative nitroreductase; assay: Substrate activity at Staphylococcus saprophyticus nitroreductase NtrB assessed as Kcat using NADPH as cofactor in Tris-Cl buffer at pH 7.5 incubated for 30 mins by HPLC analysis; assay type: ADME; settings: pH 7.5, 0.5 h
# [21] = test system: nitroreductase nfsA; assay: Substrate activity at Escherichia coli nitroreductase nfsA assessed as Km using NADPH as cofactor in Tris-Cl buffer at pH 7.5 by spectrophotometry based Michaelis-Menten plot analysis; assay type: ADME; settings: Escherichia coli nitroreductase nfsA enzyme
# [22] = target: T2, Oxygen-insensitive NAD(P)H nitroreductase; assay: Substrate activity at Escherichia coli nitroreductase nfsB assessed as Km using NADH as cofactor in Tris-Cl buffer at pH 7.5 by spectrophotometric method based Michaelis-Menten plot analysis; assay type: ADME
# [23] = target: T1, Putative nitroreductase; assay: Substrate activity at Staphylococcus saprophyticus nitroreductase NtrB assessed as Km using NADPH as cofactor in Tris-Cl buffer at pH 7.5 incubated for 30 mins by HPLC analysis; assay type: ADME; settings: pH 7.5, 0.5 h
# [24] = Substrate activity at Escherichia coli nitroreductase nfsA assessed as ratio of Kcat/Km using NADPH as cofactor in Tris-Cl buffer at pH 7.5 by spectrophotometry based Michaelis-Menten plot analysis; assay type: ADME
# [25] = target: T2, Oxygen-insensitive NAD(P)H nitroreductase; assay: Substrate activity at Escherichia coli nitroreductase nfsB assessed as ratio of Kcat/Km using NADH as cofactor in Tris-Cl buffer at pH 7.5 by spectrophotometric method based Michaelis-Menten plot analysis; assay type: ADME
# [26] = target: T1, Putative nitroreductase; assay: Substrate activity at Staphylococcus saprophyticus nitroreductase NtrB assessed as ratio of Kcat/Km using NADPH as cofactor in Tris-Cl buffer at pH 7.5 incubated for 30 mins by HPLC analysis; assay type: ADME; settings: pH 7.5, 0.5 h
# [27] = target: T2, Oxygen-insensitive NAD(P)H nitroreductase; assay: Substrate activity at Escherichia coli nitroreductase nfsB assessed as ratio of Kcat/Km using NADH as cofactor in Tris-Cl buffer at pH 7.5 by spectrophotometric method based Michaelis-Menten plot analysis relative to CB1954/NfsB; assay type: ADME
# [28] = target: T1, Putative nitroreductase; assay: Substrate activity at Staphylococcus saprophyticus nitroreductase NtrB assessed as ratio of Kcat/Km using NADPH as cofactor in Tris-Cl buffer at pH 7.5 incubated for 30 mins by HPLC analysis relative to CB1954/NfsB; assay type: ADME; settings: pH 7.5, 0.5 h
# [29] = target: T3, Nitroreductase (Bacillus amyloliquefaciens, UniProt Q8VSR5); assay: Substrate activity at Bacillus amyloliquefaciens nitroreductase ywrO assessed as ratio of Kcat/Km using NADPH as cofactor in sodium phosphate buffer at pH 7.5 by HPLC analysis relative to CB1954/NfsB; assay type: ADME
# T3 sequence (Q8VSR5 whole entry): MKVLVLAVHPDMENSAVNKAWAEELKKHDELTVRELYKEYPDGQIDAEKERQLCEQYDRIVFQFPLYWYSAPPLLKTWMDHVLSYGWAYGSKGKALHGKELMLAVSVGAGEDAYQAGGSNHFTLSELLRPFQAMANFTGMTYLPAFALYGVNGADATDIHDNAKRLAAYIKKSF
# [30] = target: T1, Putative nitroreductase; assay: Binding affinity to Staphylococcus saprophyticus nitroreductase NtrB
# [31] = Substrate activity at Escherichia coli nitroreductase nfsA assessed as ratio of Kcat/Km using NADPH as cofactor in Tris-Cl buffer at pH 7.5 by spectrophotometric method based Michaelis-Menten plot analysis relative to CB1954/NfsB
SMILES,Retention_time [1],IC50 [3],Activity [4],Activity [5],Activity [6],Activity [7],"viability at 24 h, up to 150 µM [8]","viability at 48 h, up to 150 µM [9]",Activity [10],other results
CC(C)Nc1ccc([N+](=O)[O-])cc1[N+](=O)[O-],17.94 min,9.77 µM,>80%,51 - 80%,>80%,>80%,> 80%,> 80%,inactive,fold change (FC) [2]: 0.74
O=[N+]([O-])c1cc([N+](=O)[O-])c(Nc2ccc(Cl)cc2)cc1Nc1ccc(Cl)cc1,35 min,–,51 - 80%,51 - 80%,–,51 - 80%,–,51 to 80%,–,"IC50 ([11]; Homo sapiens, PC-3, 24 h, read-out: IC50): 150 µM; IC50 ([12]; Homo sapiens, HUVEC): 86.5 µM; Activity [13]: 5.77 U/mg"
O=[N+]([O-])c1ccc(Nc2ccccc2)c([N+](=O)[O-])c1,18.41 min,–,–,–,>80%,>80%,> 80%,> 80%,inactive,"IC50 [14]: 84.9 µM; IC50 [15]: 150 µM; IC50 ([11]; pc-3): Not Active; IC50 [16]: Not Active; Activity ([12]; human, huvec): Non-Toxic; Activity [17]: Non-Toxic"
NC(=O)c1cc(N2CC2)c([N+](=O)[O-])cc1[N+](=O)[O-] [TRETAZICAR],–,0.00179 µM,>80%,>80%,>80%,>80%,> 80%,> 80%,inactive,Kcat [18]: 16 s⁻¹; Kcat [19]: 62 s⁻¹; Kcat [20]: 2.26 s⁻¹; Km [21]: 220 µM; Km [22]: 11000 µM; Km [23]: 1070 µM; Kcat/Km [24]: 73000 M⁻¹ s⁻¹; Kcat/Km [25]: 5600 M⁻¹ s⁻¹; Kcat/Km [26]: 2120 M⁻¹ s⁻¹; fold change (FC) [27]: 1; fold change (FC) [28]: 0.38; fold change (FC) [29]: 2.37; Ki [30]: 5.96 µM; fold change (FC) [31]: 13.04
